Measurements as given in ChEMBL document CHEMBL3045292, “Synthesis and herbicidal activity of 2-(7-fluoro-3-oxo- 3,4-dihydro-2H-benzo[b][1,4]oxazin-6-yl)isoindoline-1,3-diones” (J Agric Food Chem, 2005).

Assays:
[1] = test system: Echinochloa crus-galli; assay: Herbicidal activity against Echinochloa crus-galli (barnyard grass) (barnyard grass) assessed as weed growth inhibition at 75 g/ha pre-emergence treatment […]; format: functional; details: read-out: GI
In short: (§1)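 Pot-grown plants in the greenhouse, in clay soil (pH 6.5, 1.6% organic matter, 37.3% clay, CEC 12.1 cmol/kg). Compound was made up as a 100 g/L emulsified concentrate (DMF, Tween-80), diluted in water and sprayed at 75 g ai/ha. Pre-emergence spraying was 24 h after sowing; post-emergence at two-leaf (dicots) or one-leaf (monocots) stage. Untreated and DMF controls. Percent growth inhibition scored visually 15 days post-treatment.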

[2] = test system: Abutilon theophrasti; assay: Herbicidal activity against Abutilon theophrasti (velvetleaf) assessed as weed growth inhibition at 75 g/ha post-emergence treatment […]; format: functional; details: read-out: GI; in short: as §1
[3] = test system: Digitaria sanguinalis; assay: Herbicidal activity against crabgrass Digitaria sanguinalis(hairy crabgrass) assessed as weed growth inhibition at 75 g/ha pre-emergence treatment […]; format: functional; details: read-out: GI; in short: as §1
[4] = test system: Abutilon theophrasti; assay: Herbicidal activity against Abutilon theophrasti (velvetleaf) assessed as weed growth inhibition at post-emergence treatment […]; format: functional, organism-based; in short: as §1
[5] = test system: Amaranthus blitum; assay: Herbicidal activity against Amaranthus blitum assessed as weed growth inhibition at 75 g/ha pre-emergence treatment […]; format: functional; details: read-out: GI; in short: as §1
[6] = test system: Digitaria sanguinalis; assay: Herbicidal activity against crabgrass Digitaria sanguinalis(hairy crabgrass) assessed as weed growth inhibition at post-emergence treatment […]; format: functional, organism-based; in short: as §1
[7] = test system: Chenopodium album; assay: Herbicidal activity against fat hen Chenopodium album assessed as weed growth inhibition at 75 g/ha post-emergence treatment […]; format: functional; details: read-out: GI; in short: as §1
[8] = test system: Echinochloa crus-galli; assay: Herbicidal activity against Echinochloa crus-galli (barnyard grass) (barnyard grass) assessed as weed growth inhibition at 75 g/ha post-emergence treatment […]; format: functional; details: read-out: GI; in short: as §1
[9] = test system: Abutilon theophrasti; assay: Herbicidal activity against Abutilon theophrasti (velvetleaf) assessed as weed growth inhibition at 75 g/ha pre-emergence treatment […]; format: functional; details: read-out: GI; in short: as §1
[10] = test system: Amaranthus blitum; assay: Herbicidal activity against Amaranthus blitum assessed as weed growth inhibition at 75 g/ha post-emergence treatment […]; format: functional; details: read-out: GI; in short: as §1
[11] = test system: Setaria viridis; assay: Herbicidal activity against Setaria viridis (green foxtail) assessed as weed growth inhibition at 75 g/ha post-emergence treatment […]; format: functional; details: read-out: GI; in short: as §1
[12] = test system: Setaria viridis; assay: Herbicidal activity against Setaria viridis (green foxtail) assessed as weed growth inhibition at 75 g/ha pre-emergence treatment […]; format: functional; details: read-out: GI; in short: as §1
[13] = test system: Chenopodium album; assay: Herbicidal activity against fat hen Chenopodium album assessed as weed growth inhibition at 75 g/ha pre-emergence treatment […]; format: functional; details: read-out: GI; in short: as §1
[14] = test system: Digitaria sanguinalis; assay: Herbicidal activity against crabgrass Digitaria sanguinalis(hairy crabgrass) assessed as weed growth inhibition at 75 g/ha post-emergence treatment […]; format: functional; details: read-out: GI; in short: as §1

| SMILES | inhibition of growth at 75 g/ha [1] | inhibition of growth at 75 g/ha [2] | inhibition of growth at 75 g/ha [3] | IC50 [4] | inhibition of growth at 75 g/ha [5] | IC50 [6] | inhibition of growth at 75 g/ha [7] | inhibition of growth at 75 g/ha [8] | inhibition of growth at 75 g/ha [9] | inhibition of growth at 75 g/ha [10] | inhibition of growth at 75 g/ha [11] | inhibition of growth at 75 g/ha [12] | inhibition of growth at 75 g/ha [13] | inhibition of growth at 75 g/ha [14] |
| --- | --- | --- | --- | --- | --- | --- | --- | --- | --- | --- | --- | --- | --- | --- |
| CN1C(=O)COc2cc(F)c(N3C(=O)c4ccc(F)cc4C3=O)cc21 | < 50% | < 50% | < 50% | 161 g/ha | < 50% | 172 g/ha | < 50% | < 50% | < 50% | < 50% | < 50% | < 50% | < 50% | < 50% |
| C#CCN1C(=O)COc2cc(F)c(N3C(=O)c4cccc(C)c4C3=O)cc21 | < 50% | < 50% | < 50% | 87 g/ha | < 50% | 63 g/ha | < 50% | 50% | < 50% | < 50% | < 50% | < 50% | < 50% | 50% |
| O=C1COc2cc(F)c(N3C(=O)c4cccc(F)c4C3=O)cc2N1CC#CI | < 50% | > 80% | < 50% | 7.2 g/ha | > 80% | 40 g/ha | > 80% | > 80% | > 80% | > 80% | > 80% | < 50% | > 80% | > 80% |
